How the values were obtained:
MS2 coat protein [1] = assay: apparent Kd, MS2 coat protein; higher = weaker binding; RNA-MaP array; tryptophan 2.4 mM where present
Summary of the method: (§1)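 Designs were transcribed by stalled E. coli RNA polymerase on Illumina sequencing-chip clusters. They were titrated with SNAP-549-labelled MS2 coat protein from 0.7 or 1.5 nM, doubling to 3 µM, in 100 mM Tris-HCl pH 7.5, 80 mM KCl, 4 mM MgCl2, BSA, DTT, yeast tRNA and Tween-20, without and then with constant ligand. The apparent Kd is the median of filtered per-cluster fits after normalisation of green signal to red-channel RNA signal and control-cluster median Fmax.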

MS2 coat protein [2] = assay: apparent Kd, MS2 coat protein; higher = weaker binding; RNA-MaP array; theophylline 2 mM where present
Summary of the method: as §1

[3] = designed as: OFF switch for tryptophan, no ligand
[4] = ligand present: tryptophan, designed as: OFF switch for tryptophan
[5] = designed as: ON switch for tryptophan, no ligand
[6] = ligand present: tryptophan, designed as: ON switch for tryptophan
[7] = designed as: ON switch for theophylline, no ligand
[8] = ligand present: theophylline, designed as: ON switch for theophylline
[9] = designed as: OFF switch for theophylline, no ligand
[10] = ligand present: theophylline, designed as: OFF switch for theophylline

Sequence	apparent Kd (MS2 coat protein [1]; [3]) [nM]	apparent Kd (MS2 coat protein [1]; [4]) [nM]	apparent Kd (MS2 coat protein [1]; [5]) [nM]	apparent Kd (MS2 coat protein [1]; [6]) [nM]	other results
ACUACAAAGUAGUAUAUACGAAAGUAUAGACGAGGACCGGUACGGCCGCCACUCGGUACCGGAAACACAUGAGGAUCACCCAUGU	20.6	17.6	–	–	–
AUAACGAGUGGUGGAAUACAUGGGUGAUAACGAGGACCGGUACGGCCGCCACUCGAUAACAUGAGGAUCACCCAUGUAAUAAUAA	161	31.1	–	–	–
GCUAGGUCAUCGGCCGCCACUAACGAUGGCUCCGACAUGAGGAUCACCCAUGUGCCACAUGCGCAUAGGACCGGGAUGACCUAGC	–	–	18.5	14.3	–
ACGUUUUAGUCGGCCGCCACUGAUCUCAUGUUCAACAUGAGGAUCACCCAUGUACCUUUUUUUAUCAGGACCGGGACGUAAUAGA	–	–	329	62.3	–
CUACAUUUGUAGAAACCGGUCAACAUUAUUCGAGGACCGGUACGGCCGCCACUCGUAUAAUUUAAUACAUGAGGAUCACCCAUGU	–	–	14.6	15.9	–
AAGACAUGAGGAUCACCCAUGUCGUCUACACGAGGACCGGUACGGCCGCCACUCGUUUGCCAAUGAGCGCAUGCGGCCUGGGUAU	13.3	24.1	–	–	–
AGAGCAUUGACGGCCGCCACUCAUGUCACAUGAGGAUCACCCAUGUGAUGGGUGAUAGCCCGGUUGAGGACCGGGUCAAUGCUCA	–	–	18.8	19.4	–
AUAUAUACAUGAGGAUCACCCAUGUUAUUUCGAGGACCGGUACGGCCGCCACUCGAUAGAGUAGAAGUAAAUUUUAAUUCAUGUA	–	–	14.3	14.1	–
GAAUAAGAAUCGGCCGCCACUCACAUGAGGAUCACCCAUGUACAUGAGGAACAUGAAAAUCACCCGAGGACCGGGAUAUAUGUUC	70	66.9	–	–	–
AUAUAUACAUGAGGAUCACCCAUGUUAUUUCGAGGACCGGUACGGCCGCCACUCGAUAGAGUAGAAGUAACAUUUGUUAGAUGUA	–	–	19.7	13.9	–
CAAAGUUCGUCUCUGGUCCUCUAAUCGGCUCGAGGACCGGUACGGCCGCCACUCGCCCGACAUGAGGAUCACCCAUGUCUGUAAA	13.2	10.9	–	–	–
GCCGCGGCCGGAAUAAACAUGGGUAAAUAACGAGGACCGGUACGGCCGCCACUCGAGAUAAAUAACAUGAGGAUCACCCAUGUAC	163	80.3	–	–	–
AGCCACUCGAGUGAUCCUCACGAGUGGCAACGAGGACCGGUACGGCCGCCACUCGAAUAAACAUGAGGAUCACCCAUGUAAUAAU	–	–	70.5	49.1	–
AAAACAUGAGGAUCACCCAUGUACAUGGGUCGAGGACCGGUACGGCCGCCACUCGCCGCCCGCCCGCCCGCCACCUCUCCCGCCC	–	–	69.9	66.2	–
UUCACAUGGUAUGAAUAUACAUAUAAGAAACGAGGACCGGUACGGCCGCCACUCGUGCCGGAAACAUGAGGAUCACCCAUGUGUU	63.5	58.5	–	–	–
GAGUAGAGGACGGCCGCCACUAAACAUGAGGAUCACCCAUGUCGUGAUCCGUUACCUAGGGUAGAUAGGACCGGGUCAUGUAGUC	59.3	45.9	–	–	–
AGAGCAUUGACGGCCGCCACUCGUGUCACAUGAGGAUCACCCAUGUGACGGGUGAUCGCCCGGUUGAGGACCGGGUCAAUGCUCA	–	–	9.69	11.4	–
AAUAACAUGAGGAUCACCCAUGUAAAAGAUACCAGAGUGAUGAUCCUCCCUUGGCAGCUUAAAACGCUAUUGGAAACAAUAGCGA	–	–	–	–	apparent Kd (MS2 coat protein [2]; [7]): 80.5 nM; apparent Kd (MS2 coat protein [2]; [8]): 168 nM
AAGCUGCCAAGAACAUGGGUGAAAUGUGAUACCAGCUAGGAAACUAGCCCUUGGCAGCACAUGAGGAUCACCCAUGUAAUAAUAA	–	–	–	–	apparent Kd (MS2 coat protein [2]; [9]): 352 nM; apparent Kd (MS2 coat protein [2]; [10]): 93.7 nM
GGGAAUGAACGUGAUACCAGAGAUCCGGUCUCCGUCAAUAUACAUGAGGAUCACCCAUGUCUCCCUUGGCAGCACCGUCAUCGGG	–	–	–	–	apparent Kd (MS2 coat protein [2]; [9]): 14.8 nM; apparent Kd (MS2 coat protein [2]; [10]): 23.4 nM
CUCCGAGGCUAUACUAUCCGCCUCAGUGAUACCAGAAUACCUAUAUUCCCUUGGCAGCAUCACAUGAGGAUCACCCAUGUGCCAU	–	–	–	–	apparent Kd (MS2 coat protein [2]; [7]): 12.5 nM; apparent Kd (MS2 coat protein [2]; [8]): 15.2 nM
UAUUUGGUGCGCGAGUGUUGGAUAAUUGAUACCAGUGAAGAAGAGCGCCCUUGGCAGCGAAUCCUAACAUGAGGAUCACCCAUGU	–	–	–	–	apparent Kd (MS2 coat protein [2]; [7]): 39.2 nM; apparent Kd (MS2 coat protein [2]; [8]): 48.7 nM
AACAUGAGGAUCACCCAUGUAUUGGGUGAUACCAGCCUGAAUAAUGGCCCUUGGCAGCACCGCGCUAACUUUAUGUCUGCGAAAC	–	–	–	–	apparent Kd (MS2 coat protein [2]; [7]): 127 nM; apparent Kd (MS2 coat protein [2]; [8]): 138 nM
ACGUCACGUUUACUCGUGGUUUCGAUCGAUACCAGUAGCGAGAGUUACCCUUGGCAGCGACAUGAGGAUCACCCAUGUACGAAGA	–	–	–	–	apparent Kd (MS2 coat protein [2]; [9]): 13.5 nM; apparent Kd (MS2 coat protein [2]; [10]): 18.4 nM
ACAUGAGGAUCACCCAUGUUCCUCAUUGAUACCAGUGAAUUUAGACGCCCUUGGCAGCGAGUUUUUUUAUAAGAUGUUUUUUUUU	–	–	–	–	apparent Kd (MS2 coat protein [2]; [9]): 545 nM; apparent Kd (MS2 coat protein [2]; [10]): 1110 nM
ACAUGAAGAUUAAUCGUGGGCAUACUCGAUACCAGUAUUUUAACCUACCCUUGGCAGCGACAUGAGGAUCACCCAUGUGAGAUGA	–	–	–	–	apparent Kd (MS2 coat protein [2]; [9]): 21.6 nM; apparent Kd (MS2 coat protein [2]; [10]): 28.9 nM

Source: the EternaBench riboswitch data
